# Measurements collected from several papers.
# Each line is one published result; the experiments were not run side by side.
# KIT D816V: Mast/stem cell growth factor receptor Kit (KIT, Homo sapiens, UniProt P10721, D816V)
# KIT A829P: Mast/stem cell growth factor receptor Kit (KIT, Homo sapiens, UniProt P10721, A829P)
# KIT V559D: Mast/stem cell growth factor receptor Kit (KIT, Homo sapiens, UniProt P10721, V559D)
# KIT: Mast/stem cell growth factor receptor Kit (KIT, Homo sapiens, UniProt P10721)
# KIT D816H: Mast/stem cell growth factor receptor Kit (KIT, Homo sapiens, UniProt P10721, D816H)
# KIT T670I/V559D: Mast/stem cell growth factor receptor Kit (KIT, Homo sapiens, UniProt P10721, T670I/V559D)
# KIT autoinhibited: Mast/stem cell growth factor receptor Kit, autoinhibited (KIT, Homo sapiens, UniProt P10721)
# KIT V559D/V654A: Mast/stem cell growth factor receptor Kit (KIT, Homo sapiens, UniProt P10721, V559D/V654A)
Structure (SMILES),target,observed,method,tested at,remaining binding [%]
C=CC(=O)N1CCC(C(=O)NCC(=O)N2CCN(c3nc(-c4cnc(N)nc4C(F)F)nc(N4CCOCC4)n3)CC2)CC1,KIT D816V,binding,competition with immobilised ligand,1 µM,79
O=C(c1ccc(Nc2nccc(-c3cc4ccccc4s3)n2)cc1)N1CCC(N2CCCC2)CC1,KIT A829P,binding,competition with immobilised ligand,1 µM,31
COc1ccc2c(c1)O[C@@H](c1ccc(OC)c(OC)c1)C[C@H]2NC(=O)C1(c2ccc3c(c2)OC(F)(F)O3)CC1,KIT A829P,cell-free assay,competition with immobilised ligand,1 µM,75
C[C@@H](c1ccc(-n2cnc3c(N)ncnc32)cc1)N1CCc2nn(C)c(Cc3ccccc3)c2C1=O,KIT V559D,binding,competition with immobilised ligand,0.1 µM,32
Cc1nc(NC(=O)N2CCC[C@H]2C(N)=O)sc1-c1ccnc(C(C)(C)C(F)(F)F)c1,KIT,binding,competition with immobilised ligand,10 µM,100
Cc1c(NC(=O)c2cc(C(N)=O)nc3cc(F)ccc23)c(C(F)(F)F)nn1Cc1ccc(C(C)(C)C)cc1,KIT D816H,cell-free assay,competition with immobilised ligand,1 µM,100
Cc1cnn2ncc(-c3ccnc(N(C)C)n3)c2c1,KIT V559D,binding,,1 µM,100
CN1CCN(c2ccc(Nc3nccc(-c4ccccc4)n3)cc2C(F)(F)F)CC1,KIT D816V,binding,,10 µM,6.8
COc1ncc2cc3ccccc3nc2c1C#N,"Mast/stem cell growth factor receptor Kit (KIT, Homo sapiens, UniProt P10721, L576P)",cell-free assay,competition with immobilised ligand,5 µM,100
Cc1cnc(Nc2ccc(C(=O)N3CCC(N4CCCC4)CC3)cc2)nc1-c1cc2ccccc2s1,KIT D816H,binding,competition with immobilised ligand,1 µM,7.8
CO[C@H]1CC[C@H](CNc2ccc(S(=O)(=O)NC(=O)c3ccc(N4CCN(CC5=C(c6ccc(Cl)cc6)CC(C)(C)CC5)CC4)cc3Oc3cnc4[nH]ccc4c3)cc2[N+](=O)[O-])CC1,KIT V559D,cell-free assay,competition with immobilised ligand,1 µM,99
COc1cnc(Nc2cccc(S(N)(=O)=O)c2)nc1N1CCN(c2ccccc2)CC1,KIT V559D,binding,competition with immobilised ligand,1 µM,94
C[C@H]1CCN(c2nccc(-c3cnn4ncccc34)n2)C1,KIT T670I/V559D,binding,,1 µM,98
CN1CCN(c2ccc(Nc3nccc(-c4cccc([N+](=O)[O-])c4)n3)cc2C(F)(F)F)CC1,KIT T670I/V559D,binding,,10 µM,0.15
CCN1CCN(Cc2ccc(C(=O)Nc3ccc(C)c(Oc4ccc5c(c4)CC(=O)N5)c3)cc2C(F)(F)F)CC1,KIT autoinhibited,binding,competition with immobilised ligand,1 µM,100
N[C@H]1CCN(c2nccc(-c3cnn4ncccc34)n2)C1,KIT T670I/V559D,binding,,1 µM,100
Nc1ncc2c(n1)-c1c([nH]c3ccc(C#CC4CC4)cc13)CCCC2,KIT V559D,binding,competition with immobilised ligand,1 µM,100
O=C(Nc1c[nH]nc1C(=O)NC1CCNCC1)c1cc(F)cc(F)c1,KIT D816V,binding,competition with immobilised ligand,1 µM,100
c1cnn2ncc(-c3ccnc(N4CCC45COC5)n3)c2c1,KIT autoinhibited,binding,,1 µM,56
Cc1cc(NC(=O)c2cccc(S(F)(F)(F)(F)F)c2)cc(-n2ccn3nc(-c4cccnc4)cc23)c1,KIT A829P,cell-free assay,competition with immobilised ligand,1 µM,100
c1cncc(-c2cccc(Nc3nccc(NC4CCCCC4)n3)c2)c1,KIT,binding,competition with immobilised ligand,10 µM,3.8
COc1ccnn2ncc(-c3ccnc(N(C)C)n3)c12,KIT V559D/V654A,binding,,1 µM,100
COc1cnc(Nc2cccc(S(N)(=O)=O)c2)nc1N1CCN(c2ccccc2)C(=O)C1,KIT T670I/V559D,binding,competition with immobilised ligand,1 µM,100
N#CC1(c2ccccn2)CCN(Cc2cc(C(=O)N3CCCC3)c(=O)n3ccccc23)CC1,KIT A829P,cell-free assay,competition with immobilised ligand,1 µM,50
O=C(NCCCN1CCOCC1)c1ccc(Nc2nccc(-c3cc4ccccc4s3)n2)cc1,KIT V559D/V654A,binding,competition with immobilised ligand,1 µM,56
CN(c1nccc(-c2cnn3ncccc23)n1)C1CC1,KIT,binding,,1 µM,89
O=C(c1ccc(Nc2ncc(Cl)c(-c3ccc(Cl)s3)n2)cc1)N1CCC(N2CCCC2)CC1,KIT T670I/V559D,binding,competition with immobilised ligand,1 µM,0.75
CNC(=O)[C@@H]1CC[C@@H](n2c(-c3ccc4cnccc4c3)nc3ccc(C(=O)NCc4cccc(C(N)=O)c4)cc32)C1,KIT V559D,binding,competition with immobilised ligand,1 µM,100
O=C(c1ccc(Nc2ncc(Cl)c(-c3cc4ccccc4s3)n2)cc1)N1CCC(N2CCCC2)CC1,KIT V559D/V654A,binding,competition with immobilised ligand,1 µM,50
Cc1nc(Cc2cccc(C(F)(F)F)c2)sc1-c1ccc(C(N)=O)nc1,KIT D816V,cell-free assay,competition with immobilised ligand,1 µM,81
O=C(NCCCN1CCOCC1)c1ccc(Nc2ncc(Cl)c(-c3ccc(Cl)s3)n2)cc1,KIT V559D,binding,competition with immobilised ligand,1 µM,0.05
CC(C)(C)c1ccc(-c2nc(CBr)nn2-c2cccc(O)c2)cc1,KIT,cell-free assay,competition with immobilised ligand,10 µM,97
O=C(N1CCS(=O)(=O)CC1)N1C[C@H](c2ccc(OC(F)(F)F)cc2)C[C@H](c2nc(C3CC3)no2)C1,KIT V559D/V654A,cell-free assay,competition with immobilised ligand,1 µM,100
CN(C)c1nccc(-c2cnc3ncccn23)n1,KIT V559D,binding,,1 µM,81
O=C(NCC1CCOCC1)c1n[nH]cc1NC(=O)c1c(F)cccc1F,KIT V559D,binding,competition with immobilised ligand,1 µM,100
Cn1cc(Cl)c2c(Oc3c(F)cc(Nc4cc(Cl)nc(N)n4)cc3F)ccnc21,KIT A829P,cell-free assay,competition with immobilised ligand,0.1 µM,63
CN(CCCC(F)(F)F)c1nccc(-c2cnn3ncccc23)n1,KIT autoinhibited,binding,,1 µM,100
